ChEMBL document CHEMBL4138103, “Discovery of efficient stimulators for adult hippocampal neurogenesis based on scaffolds in dragon's blood” (Eur J Med Chem, 2017)
Active and inactive are the calls of the source. The rule behind the calls is not given here.

Key:
Rattus norvegicus [1] = assay: Downregulation of ERK phosphorylation in Sprague-Dawley rat adult hippocampus at 2.2 to 4 mg/kg, ip qd preincubated for 28 days followed by BrdU addition at 2 hrs interval for twice on day 29 measured at 24 hrs post BrdU pulse by immunoblot assay; assay type: functional, organism-based; conditions: in the assay text read “Upregulation” for “Downregulation”
How it was run: (§1)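 Male SD rats (received at 10 weeks, acclimatized 7 days) were dosed ip once daily for 28 days. The compounds were given in soybean oil with 10% ethanol, and the vehicle group received 10% ethanol in oil. BrdU was given 100 mg/kg twice, 2 h apart, on day 29. Hippocampal tissue was taken 24 h or 28 days later. Lysates were made in RIPA with protease inhibitors and run on 12% SDS-PAGE. Akt, pAkt, ERK1/2 and pERK1/2 were immunoblotted and read by densitometry against GAPDH, normalized to vehicle = 1.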

Rattus norvegicus [2] = assay: (§2) In vivo neurogenic activity in Sprague-Dawley rat neural progenitor cells assessed as differentiation of new born NPCs to mature functional neurons at 2 mg/kg, ip qd preincubated for 28 days followed by BrdU addition at 2 hrs interval for twice on day 29 measured at 28 days post BrdU pulse by NeuN/BrdU double staining based assay relative to control
How it was run: (§3)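 SD male rats, 11 weeks old, were given compound ip daily for 28 days in 10% ethanol/soybean oil. On day 29 they received BrdU 100 mg/kg ip twice, 2 h apart, and were perfused 28 days after the last BrdU. Fixed 30 µm cryosections were co-stained for BrdU and NeuN by fluorescence. BrdU+ cells and the BrdU+NeuN+/BrdU+ fraction were counted against vehicle, mean ± SEM, n = 8.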

[3] = Cytotoxicity against human SH-SY5Y cells assessed as cell survival at 1000 uM after 24 hrs by MTT assay relative to control; assay type: cell-based; conditions: read-out: Survival
How it was run: (§4)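 SH-SY5Y human neuroblastoma cells seeded at 5 × 10⁴ cells/mL, incubated 24 h at 37 °C, then exposed to compounds at final concentrations of […] for 24 h. MTT added for a further 4 h at 37 °C. Absorbance read at 570 nm and reported as percent viability. Five parallel samples per condition.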

Rattus norvegicus [4] = assay: In vivo neurogenic activity in Sprague-Dawley rat neural progenitor cells at 2.2 mg/kg, ip qd pretreated for 28 days followed by BrdU addition at 2 hrs interval for twice on day 29 measured after 24 hrs by BrdU incorporation assay; assay type: functional, organism-based
How it was run: (§5)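 Male SD rats aged 10 weeks, acclimatized 7 days (11 weeks old at start), dosed ip once daily for 28 days with compound in soybean oil containing 10% ethanol; vehicle group received 10% ethanol in oil. On day 29, BrdU in saline given twice at 100 mg/kg, 2 h apart. Rats sacrificed 24 h after the last BrdU. BrdU+ cells in SGZ-GCL counted by DAB immunostaining of 30 µm cryosections; n = 8; mean ± SEM.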

[5] = Cytotoxicity against human SH-SY5Y cells assessed as cell survival at 100 uM after 24 hrs by MTT assay relative to control; assay type: cell-based; conditions: read-out: Survival; how it was run: as §4
Rattus norvegicus [6] = assay: as §2, with “neurons at 20 mg/kg, ip” for “neurons at 2 mg/kg, ip”; how it was run: as §3
Rattus norvegicus [7] = assay: Downregulation of AKT phosphorylation in Sprague-Dawley rat adult hippocampus at 2 to 20 mg/kg, ip qd preincubated for 28 days followed by BrdU addition at 2 hrs interval for twice on day 29 measured at 28 days post BrdU pulse by immunoblot assay; assay type: functional, organism-based; how it was run: as §1
Rattus norvegicus [8] = assay: In vivo neurogenic activity in Sprague-Dawley rat neural progenitor cells at 2 mg/kg, ip qd preincubated for 28 days followed by BrdU addition at 2 hrs interval for twice on day 29 measured at 28 days post BrdU pulse by BrdU double staining based assay relative to control; assay type: functional; how it was run: as §3
[9] = Cytotoxicity against human SH-SY5Y cells assessed as cell survival at 500 uM after 24 hrs by MTT assay relative to control; assay type: cell-based; conditions: read-out: Survival; how it was run: as §4
Rattus norvegicus [10] = assay: Downregulation of AKT phosphorylation in Sprague-Dawley rat adult hippocampus at 2.2 to 4 mg/kg, ip qd preincubated for 28 days followed by BrdU addition at 2 hrs interval for twice on day 29 measured at 24 hrs post BrdU pulse by immunoblot assay; assay type: functional, organism-based; conditions: in the assay text read “Upregulation” for “Downregulation”; how it was run: as §1
Rattus norvegicus [11] = assay: Effect on AKT expression in Sprague-Dawley rat adult hippocampus at 2.2 to 4 mg/kg, ip qd preincubated for 28 days followed by BrdU addition at 2 hrs interval for twice on day 29 measured at 24 hrs post BrdU pulse by immunoblot assay; assay type: functional, organism-based; how it was run: as §1
Rattus norvegicus [12] = assay: In vivo neurogenic activity in Sprague-Dawley rat neural progenitor cells at 4 mg/kg, ip qd pretreated for 28 days followed by BrdU addition at 2 hrs interval for twice on day 29 measured after 24 hrs by BrdU incorporation assay relative to control; assay type: functional; how it was run: as §5
Rattus norvegicus [13] = assay: Downregulation of ERK phosphorylation in Sprague-Dawley rat adult hippocampus at 2 to 20 mg/kg, ip qd preincubated for 28 days followed by BrdU addition at 2 hrs interval for twice on day 29 measured at 28 days post BrdU pulse by immunoblot assay; assay type: functional, organism-based; how it was run: as §1
Rattus norvegicus [14] = assay: Effect on ERK expression in Sprague-Dawley rat adult hippocampus at 2 to 20 mg/kg, ip qd preincubated for 28 days followed by BrdU addition at 2 hrs interval for twice on day 29 measured at 28 days post BrdU pulse by immunoblot assay; assay type: functional, organism-based; how it was run: as §1
Rattus norvegicus [15] = assay: Effect on AKT expression in Sprague-Dawley rat adult hippocampus at 2 to 20 mg/kg, ip qd preincubated for 28 days followed by BrdU addition at 2 hrs interval for twice on day 29 measured at 28 days post BrdU pulse by immunoblot assay; assay type: functional, organism-based; how it was run: as §1
Rattus norvegicus [16] = assay: Effect on ERK expression in Sprague-Dawley rat adult hippocampus at 2.2 to 4 mg/kg, ip qd preincubated for 28 days followed by BrdU addition at 2 hrs interval for twice on day 29 measured at 24 hrs post BrdU pulse by immunoblot assay; assay type: functional, organism-based; how it was run: as §1
Rattus norvegicus [17] = assay: as §2, with “neurons at 4 mg/kg, ip” for “neurons at 2 mg/kg, ip”; how it was run: as §3

In the case of CC(=O)Nc1ccc(/C=C/c2ccc3c(c2)OCO3)cc1, the Activity (Rattus norvegicus [1]) is reported as “Active”, the “fold change (FC)” value (Rattus norvegicus [2]) is reported as 4.6 and the viability at 24 h, 1000 µM [3] is reported as 80.4%. For the same compound, the Activity (Rattus norvegicus [4]) was “Active”, the viability at 24 h, 100 µM [5] was 97% and the “fold change (FC)” value (Rattus norvegicus [6]) was 2.3. For the same compound, the Activity (Rattus norvegicus [7]) was “Active”, the “fold change (FC)” value (Rattus norvegicus [8]) was 4.2 and the viability at 24 h, 500 µM [9] was 91.9%. For the same compound, the Activity (Rattus norvegicus [10]) was “Active”, the Activity (Rattus norvegicus [11]) was “Active” and the Activity (Rattus norvegicus [12]) was “Active”. For the same compound, the Activity (Rattus norvegicus [13]) was “Active”, the Activity (Rattus norvegicus [14]) was “Active” and the Activity (Rattus norvegicus [15]) was “Active”. For the same compound, the Activity (Rattus norvegicus [16]) was “Active” and the “fold change (FC)” value (Rattus norvegicus [17]) was 3.1.
